According to ChEMBL document CHEMBL3627671, “Novel derivatives of nitro-substituted salicylic acids: Synthesis, antimicrobial activity and cytotoxicity” (Bioorg Med Chem, 2015):
In brackets after ≈: the same amount, converted by molar mass.

Experiments:
Type in all cases: functional
[1] = test system: Mycobacterium tuberculosis; test: Antimycobacterial activity against Mycobacterium tuberculosis H37Rv 331/88 after 21 days; conditions: H37Rv 331/88, 504 h
[2] = test system: Mycobacterium kansasii; test: Antimycobacterial activity against Mycobacterium kansasii 235/80 after 7 days; conditions: 235/80, 168 h
Summary of the method: (§1)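 Šula's semisynthetic medium micromethod at 37 °C, read after 7, 14 and 21 days. The 1.0 McFarland suspension was diluted 10^-4. MIC determined. 6509/96 is a clinical isolate.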

[3] = test system: Mycobacterium tuberculosis; test: Antimycobacterial activity against Mycobacterium tuberculosis H37Rv 331/88 after 14 days; conditions: H37Rv 331/88, 336 h
[4] = test system: Mycobacterium kansasii; test: Antimycobacterial activity against Mycobacterium kansasii 235/80 after 14 days; conditions: 235/80, 336 h; summary of the method: as §1
[5] = test system: Mycobacterium kansasii; test: Antimycobacterial activity against Mycobacterium kansasii 235/80 after 21 days; conditions: 235/80, 504 h; summary of the method: as §1
[6] = test system: Mycobacterium avium; test: Antimycobacterial activity against Mycobacterium avium 330/80 after 14 days; conditions: 330/80, 336 h
[7] = test system: Mycobacterium avium; test: Antimycobacterial activity against Mycobacterium avium 330/80 after 21 days; conditions: 330/80, 504 h
[8] = test system: Mycobacterium kansasii; test: Antimycobacterial activity against Mycobacterium kansasii 6509/96 after 21 days; conditions: 6509/96, 504 h; summary of the method: as §1
[9] = test system: Mycobacterium kansasii; test: Antimycobacterial activity against Mycobacterium kansasii 6509/96 after 7 days; conditions: 6509/96, 168 h; summary of the method: as §1
[10] = test system: Mycobacterium kansasii; test: Antimycobacterial activity against Mycobacterium kansasii 6509/96 after 14 days; conditions: 6509/96, 336 h; summary of the method: as §1
[11] = test system: Escherichia coli; test: Antibacterial activity against Escherichia coli CCM4517 after 24 hrs by microdilution broth method; conditions: CCM4517, 24 h
Summary of the method: (§2)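 Mueller-Hinton broth microdilution (modified M07-A07), pH 7.4 (±0.2). Compounds dissolved in DMSO, tested at final 500 to 0.49 µmol/L. Inoculum in sterile water matched to 0.5 McFarland. Incubated in the dark, humid atmosphere, 35 °C, read at 24 and 48 h visually and at 540 nm. MIC taken as ≥95% growth reduction (IC95) versus control.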

[12] = test system: Klebsiella pneumoniae; test: Antibacterial activity against Klebsiella pneumoniae D 11750/08 after 48 hrs by microdilution broth method; conditions: D 11750/08, 48 h; summary of the method: as §2
[13] = test system: Staphylococcus epidermidis; test: Antibacterial activity against Staphylococcus epidermidis H 6966/08 after 24 hrs by microdilution broth method; conditions: H 6966/08, 24 h; summary of the method: as §2
[14] = test system: Staphylococcus aureus; test: Antibacterial activity against methicillin-resistant Staphylococcus aureus H 5996/08 after 24 hrs by microdilution broth method; conditions: H 5996/08, 24 h
[15] = test system: Escherichia coli; test: Antibacterial activity against Escherichia coli CCM4517 after 48 hrs by microdilution broth method; conditions: CCM4517, 48 h; summary of the method: as §2
[16] = test system: Enterococcus sp.; test: Antibacterial activity against Enterococcus sp. J 14365/08 after 48 hrs by microdilution broth method; conditions: J 14365/08, 48 h; summary of the method: as §2
[17] = test system: Staphylococcus aureus; test: Antibacterial activity against Staphylococcus aureus CCM 4516/08 after 48 hrs by microdilution broth method; conditions: CCM 4516/08, 48 h
[18] = test system: Staphylococcus aureus; test: Antibacterial activity against Staphylococcus aureus CCM 4516/08 after 24 hrs by microdilution broth method; conditions: CCM 4516/08, 24 h
[19] = test system: Pseudomonas aeruginosa; test: Antibacterial activity against Pseudomonas aeruginosa CCM 1961 after 24 hrs by microdilution broth method; conditions: CCM 1961, 24 h; summary of the method: as §2
[20] = test system: Staphylococcus aureus; test: Antibacterial activity against methicillin-resistant Staphylococcus aureus H 5996/08 after 48 hrs by microdilution broth method; conditions: H 5996/08, 48 h
[21] = test system: Klebsiella pneumoniae; test: Antibacterial activity against Klebsiella pneumoniae D 11750/08 after 24 hrs by microdilution broth method; conditions: D 11750/08, 24 h; summary of the method: as §2
[22] = test system: Klebsiella pneumoniae; test: Antibacterial activity against ESBL-positive Klebsiella pneumoniae J 14368/08 after 24 hrs by microdilution broth method; conditions: J 14368/08, 24 h; summary of the method: as §2
[23] = test system: Pseudomonas aeruginosa; test: Antibacterial activity against Pseudomonas aeruginosa CCM 1961 after 48 hrs by microdilution broth method; conditions: CCM 1961, 48 h; summary of the method: as §2
[24] = test system: Klebsiella pneumoniae; test: Antibacterial activity against ESBL-positive Klebsiella pneumoniae J 14368/08 after 48 hrs by microdilution broth method; conditions: J 14368/08, 48 h; summary of the method: as §2
[25] = test system: Staphylococcus epidermidis; test: Antibacterial activity against Staphylococcus epidermidis H 6966/08 after 48 hrs by microdilution broth method; conditions: H 6966/08, 48 h; summary of the method: as §2
[26] = test system: Enterococcus sp.; test: Antibacterial activity against Enterococcus sp. J 14365/08 after 24 hrs by microdilution broth method; conditions: J 14365/08, 24 h; summary of the method: as §2

`O=C(Nc1cccc(Br)c1)c1cccc([N+](=O)[O-])c1O` gave an MIC [1] of 62.5 µM (≈ 21.1 µg/mL), an MIC [2] of 62.5 µM (≈ 21.1 µg/mL) and an MIC [3] of 62.5 µM (≈ 21.1 µg/mL). For the same compound, the MIC [4] was 125 µM (≈ 42.1 µg/mL), the MIC [5] was 125 µM (≈ 42.1 µg/mL) and the MIC [6] was 250 µM (≈ 84.3 µg/mL). For the same compound, the MIC [7] was 250 µM (≈ 84.3 µg/mL), the MIC [8] was 125 µM (≈ 42.1 µg/mL) and the MIC [9] was 125 µM (≈ 42.1 µg/mL). It also gave an MIC [10] of 125 µM (≈ 42.1 µg/mL).

In the case of `O=C(Nc1cccc(F)c1)c1cccc([N+](=O)[O-])c1O`, the MIC [1] is reported as 62.5 µM (≈ 17.3 µg/mL), the MIC [2] is reported as 62.5 µM (≈ 17.3 µg/mL) and the MIC [3] is reported as 62.5 µM (≈ 17.3 µg/mL). It also gave an MIC [4] of 125 µM (≈ 34.5 µg/mL), an MIC [5] of 250 µM (≈ 69.1 µg/mL) and an MIC [6] of 500 µM (≈ 138 µg/mL). The MIC [7] was 500 µM (≈ 138 µg/mL), the MIC [8] was 250 µM (≈ 69.1 µg/mL) and the MIC [9] was 125 µM (≈ 34.5 µg/mL). For the same compound, the MIC [10] was 250 µM (≈ 69.1 µg/mL).

`CC1(C)S[C@@H]2[C@H](NC(=O)Cc3ccccc3)C(=O)N2[C@H]1C(=O)O` [PENICILLIN G] showed an MIC [11] of 125 µM (≈ 41.8 µg/mL), an MIC [12] of 500 µM (≈ 167 µg/mL) and an MIC [13] of 250 µM (≈ 83.6 µg/mL). For the same compound, the MIC [14] was 62.5 µM (≈ 20.9 µg/mL), the MIC [15] was 125 µM (≈ 41.8 µg/mL) and the MIC [16] was 15.6 µM (≈ 5.22 µg/mL). The MIC [17] was 0.98 µM (≈ 0.328 µg/mL), the MIC [18] was 0.98 µM (≈ 0.328 µg/mL) and the MIC [19] was greater than 500 µM. For the same compound, the MIC [20] was 125 µM (≈ 41.8 µg/mL), the MIC [21] was 500 µM (≈ 167 µg/mL) and the MIC [22] was greater than 500 µM. For the same compound, the MIC [23] was greater than 500 µM, the MIC [24] was greater than 500 µM and the MIC [25] was 250 µM (≈ 83.6 µg/mL). The MIC [26] was 7.81 µM (≈ 2.61 µg/mL).

`O=C(Nc1cccc(Cl)c1)c1cccc([N+](=O)[O-])c1O` was tested, and the MIC [1] was 62.5 µM (≈ 18.3 µg/mL), the MIC [2] was 62.5 µM (≈ 18.3 µg/mL) and the MIC [3] was 62.5 µM (≈ 18.3 µg/mL). It also gave an MIC [4] of 125 µM (≈ 36.6 µg/mL), an MIC [5] of 250 µM (≈ 73.2 µg/mL) and an MIC [6] of 500 µM (≈ 146 µg/mL). It also gave an MIC [7] of 500 µM (≈ 146 µg/mL), an MIC [8] of 125 µM (≈ 36.6 µg/mL) and an MIC [9] of 125 µM (≈ 36.6 µg/mL). The MIC [10] was 125 µM (≈ 36.6 µg/mL).

Work on `O=C(Nc1cccc(I)c1)c1cccc([N+](=O)[O-])c1O` yielded an MIC [1] of 62.5 µM (≈ 24 µg/mL), an MIC [2] of 62.5 µM (≈ 24 µg/mL) and an MIC [3] of 62.5 µM (≈ 24 µg/mL). For the same compound, the MIC [4] was 125 µM (≈ 48 µg/mL), the MIC [5] was 125 µM (≈ 48 µg/mL) and the MIC [6] was 500 µM (≈ 192 µg/mL). The MIC [7] was 500 µM (≈ 192 µg/mL), the MIC [8] was 125 µM (≈ 48 µg/mL) and the MIC [9] was 125 µM (≈ 48 µg/mL). For the same compound, the MIC [10] was 125 µM (≈ 48 µg/mL).

In the case of `NNC(=O)c1ccncc1` [ISONIAZID], the MIC [1] is reported as 1 µM (≈ 0.137 µg/mL), the MIC [2] is reported as greater than 250 µM and the MIC [3] is reported as 0.5 µM (≈ 0.0686 µg/mL). It also gave an MIC [4] greater than 250 µM, an MIC [5] greater than 250 µM and an MIC [6] greater than 250 µM. It also gave an MIC [7] greater than 250 µM, an MIC [8] of 8 µM (≈ 1.1 µg/mL) and an MIC [9] of 4 µM (≈ 0.549 µg/mL). The MIC [10] was 8 µM (≈ 1.1 µg/mL).
